Three compounds from ChEMBL document CHEMBL4308919, “Discovery of TD-0212, an Orally Active Dual Pharmacology AT1 Antagonist and Neprilysin Inhibitor (ARNI)” (ACS Med Chem Lett, 2019) can be followed below.

Data set [1] addresses T1, Type-1 angiotensin II receptor (Homo sapiens, UniProt P30556).
T1 sequence (P30556 whole entry): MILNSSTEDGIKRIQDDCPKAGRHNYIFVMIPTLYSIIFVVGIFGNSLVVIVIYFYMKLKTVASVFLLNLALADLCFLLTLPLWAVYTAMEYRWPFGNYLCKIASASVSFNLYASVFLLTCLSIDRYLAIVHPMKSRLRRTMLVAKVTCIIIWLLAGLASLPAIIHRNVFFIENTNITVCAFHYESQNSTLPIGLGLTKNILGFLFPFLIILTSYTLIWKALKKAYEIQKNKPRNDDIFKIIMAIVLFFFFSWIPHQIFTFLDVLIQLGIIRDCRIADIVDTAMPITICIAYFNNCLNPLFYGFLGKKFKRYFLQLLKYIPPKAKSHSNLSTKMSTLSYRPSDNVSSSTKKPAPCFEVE
The experiment in a line: Displacement of Europium-labeled angiotensin-2 from human AT1 receptor expressed in CHOK1 cell membranes after 120 mins by DELFIA.

For data set [2], the system named is Rattus norvegicus. Briefly: In vivo inhibition of NEP in Sprague-Dawley rat assessed as potentiation of ANP-induced elevation of urinary cGMP level at 3 mg/kg, iv treated for 5 mins at 15 mins post 2 doses of angiotensin-2 treatment at 15 minutes apart followed by ANP treatment measured up to 60 mins by EIA relative to control. The data set is classed as functional. In outline: (§1)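 Rat pharmacodynamic assay with intravenous dosing to exclude oral absorption. AT1 antagonism is read in the same animal as inhibition of the angiotensin-II-evoked pressor response. NEP inhibition is read as potentiation of ANP-induced elevation of urinary cGMP output, relative to vehicle.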

For another data set, the target named is Neprilysin (Homo sapiens, UniProt P08473). Briefly: Inhibition of NEP (unknown origin) preincubated for 10 mins followed by fluorogenic substrate addition and measured after 20 mins by fluorescence assay.
Data set [3] has as its target Angiotensin-converting enzyme (Homo sapiens, UniProt P12821). Briefly: Inhibition of recombinant human ACE using Mca-BK2 as substrate preincubated for 10 mins followed by fluorogenic substrate addition and measured after 20 mins by fluorescence assay.
In data set [4] the test system is Rattus norvegicus. The experiment in a line: Antihypertensive activity in spontaneously hypertensive rat assessed as reduction in mean arterial pressure administered via oral gavage in […] measured up to 24 hrs by telemetry method. The format is functional. In outline:
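Conscious spontaneously hypertensive rats, dosed orally. Blood pressure is monitored by telemetry for 24 h after each dose. Sequential escalating doses of 3, 10, 30 and 100 mg/kg are given at 24 h intervals. Efficacy is the peak percent fall in MAP from baseline. Duration is the vehicle-adjusted % change in AUC over 24 h. Statistics: two-way ANOVA with Bonferroni post hoc.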

For data set [5], the system named is Rattus norvegicus. Briefly: Antihypertensive activity in DOCA salt-induced CD-1 rat model of hypertension assessed as reduction in blood pressure administered via oral gavage in ascending cumulative doses […] measured up to 24 hrs by telemetry method. The data set is classed as functional. In outline: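 Conscious DOCA-salt hypertensive rats, a low-renin model, dosed orally. Reduction in blood pressure is followed over time. ED10 is the dose giving an average 10% reduction in the 24 h average MAP.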

For data set [6], the system named is Rattus norvegicus. The experiment in a line: Induction of angioedema in normotensive rat assessed as increase in tracheal plasma extravasation by measuring Evans blue dye leakage into peritracheal tissue at 0.3 to 3 mg/kg, po. The format is organism-based. The note with it: in vivo. In outline: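 Rat tracheal plasma extravasation model adapted from Sulpizio et al., used as a surrogate for upper-airway angioedema. Normotensive rats are dosed orally. Read-out is Evans Blue dye leakage into peritracheal tissue, compared with vehicle.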

Data set [7] relates to Rattus norvegicus. The experiment in a line: In vivo antagonist activity at AT1 receptor in Sprague-Dawley rat assessed as inhibition of angiotensin-2-induced pressor response at 3 mg/kg, iv treated for 5 mins at 15 mins post 2 doses of angiotensin-2 treatment at 15 minutes apart followed by ANP treatment and subsequent angiotensin-2 re-challenge after 60 mins relative to control. The data set is classed as functional. In outline: as §1

Data set [8] deals with T2, Type-2 angiotensin II receptor (Homo sapiens, UniProt P50052).
T2 sequence (P50052 whole entry): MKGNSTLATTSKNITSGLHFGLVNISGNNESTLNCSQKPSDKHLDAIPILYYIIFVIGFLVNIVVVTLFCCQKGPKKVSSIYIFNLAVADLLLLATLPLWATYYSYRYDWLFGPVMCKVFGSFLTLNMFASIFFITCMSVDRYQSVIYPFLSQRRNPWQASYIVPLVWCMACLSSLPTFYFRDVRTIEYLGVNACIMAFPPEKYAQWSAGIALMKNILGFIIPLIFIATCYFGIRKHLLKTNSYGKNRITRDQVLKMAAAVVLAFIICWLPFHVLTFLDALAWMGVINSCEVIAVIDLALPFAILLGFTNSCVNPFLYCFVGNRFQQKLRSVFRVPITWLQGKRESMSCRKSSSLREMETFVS
The experiment in a line: Displacement of Europium-labeled angiotensin-2 from human AT2 receptor expressed in CHOK1 cell membranes after 120 mins by DELFIA.

The target in data set [9] is T3, Endothelin-converting enzyme 1 (Homo sapiens, UniProt P42892).
T3 sequence (P42892 whole entry): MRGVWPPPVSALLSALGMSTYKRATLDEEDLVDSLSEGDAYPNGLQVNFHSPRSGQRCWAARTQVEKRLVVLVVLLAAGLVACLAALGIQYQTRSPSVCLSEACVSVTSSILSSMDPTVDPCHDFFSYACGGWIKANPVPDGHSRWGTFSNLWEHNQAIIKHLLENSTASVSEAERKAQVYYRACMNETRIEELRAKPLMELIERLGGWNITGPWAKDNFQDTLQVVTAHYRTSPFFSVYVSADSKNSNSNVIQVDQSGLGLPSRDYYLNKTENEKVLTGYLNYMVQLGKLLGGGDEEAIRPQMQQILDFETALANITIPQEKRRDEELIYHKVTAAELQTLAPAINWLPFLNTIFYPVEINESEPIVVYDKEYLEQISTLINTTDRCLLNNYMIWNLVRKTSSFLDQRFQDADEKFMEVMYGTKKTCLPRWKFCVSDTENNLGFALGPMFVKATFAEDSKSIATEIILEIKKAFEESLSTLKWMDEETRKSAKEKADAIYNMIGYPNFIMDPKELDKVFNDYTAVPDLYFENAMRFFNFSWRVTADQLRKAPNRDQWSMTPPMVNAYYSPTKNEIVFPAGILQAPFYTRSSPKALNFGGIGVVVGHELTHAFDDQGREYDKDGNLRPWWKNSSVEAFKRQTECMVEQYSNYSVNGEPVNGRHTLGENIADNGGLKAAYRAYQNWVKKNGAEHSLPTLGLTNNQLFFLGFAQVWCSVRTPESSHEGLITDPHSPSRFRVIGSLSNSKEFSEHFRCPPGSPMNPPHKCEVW
The experiment in a line: Inhibition of recombinant human ECE1.

The species named for data set [10] is Homo sapiens. Briefly: Selectivity ratio of Ki for human AT2 receptor to Ki for human AT1 receptor.
The species entered for data set [11] is Homo sapiens. The experiment in a line: Selectivity ratio of IC50 for recombinant human ECE1 to IC50 for recombinant human NEP.
Data set [12] addresses T4, Type-1 angiotensin II receptor (Homo sapiens) (UniProt P30556).
T4 sequence (whole entry): T1 sequence (P30556 whole entry)
Briefly: Antagonist activity at AT1 receptor (unknown origin) by inositol phosphate accumulation assay relative to control. The format is functional.

The target in data set [13] is aminopeptidase P (Xaa-Pro aminopeptidase, Homo sapiens). The experiment in a line: Inhibition of APP (unknown origin).
Data set [14] deals with Rattus norvegicus. Briefly: Antihypertensive activity in spontaneously hypertensive rat assessed as reduction in mean arterial pressure administered via oral gavage in ascending cumulative doses […] measured up to 24 hrs in presence of NEP inhibitor candoxatril by telemetry method. The format is functional.

Sequence of Angiotensin-converting enzyme (P12821 whole entry): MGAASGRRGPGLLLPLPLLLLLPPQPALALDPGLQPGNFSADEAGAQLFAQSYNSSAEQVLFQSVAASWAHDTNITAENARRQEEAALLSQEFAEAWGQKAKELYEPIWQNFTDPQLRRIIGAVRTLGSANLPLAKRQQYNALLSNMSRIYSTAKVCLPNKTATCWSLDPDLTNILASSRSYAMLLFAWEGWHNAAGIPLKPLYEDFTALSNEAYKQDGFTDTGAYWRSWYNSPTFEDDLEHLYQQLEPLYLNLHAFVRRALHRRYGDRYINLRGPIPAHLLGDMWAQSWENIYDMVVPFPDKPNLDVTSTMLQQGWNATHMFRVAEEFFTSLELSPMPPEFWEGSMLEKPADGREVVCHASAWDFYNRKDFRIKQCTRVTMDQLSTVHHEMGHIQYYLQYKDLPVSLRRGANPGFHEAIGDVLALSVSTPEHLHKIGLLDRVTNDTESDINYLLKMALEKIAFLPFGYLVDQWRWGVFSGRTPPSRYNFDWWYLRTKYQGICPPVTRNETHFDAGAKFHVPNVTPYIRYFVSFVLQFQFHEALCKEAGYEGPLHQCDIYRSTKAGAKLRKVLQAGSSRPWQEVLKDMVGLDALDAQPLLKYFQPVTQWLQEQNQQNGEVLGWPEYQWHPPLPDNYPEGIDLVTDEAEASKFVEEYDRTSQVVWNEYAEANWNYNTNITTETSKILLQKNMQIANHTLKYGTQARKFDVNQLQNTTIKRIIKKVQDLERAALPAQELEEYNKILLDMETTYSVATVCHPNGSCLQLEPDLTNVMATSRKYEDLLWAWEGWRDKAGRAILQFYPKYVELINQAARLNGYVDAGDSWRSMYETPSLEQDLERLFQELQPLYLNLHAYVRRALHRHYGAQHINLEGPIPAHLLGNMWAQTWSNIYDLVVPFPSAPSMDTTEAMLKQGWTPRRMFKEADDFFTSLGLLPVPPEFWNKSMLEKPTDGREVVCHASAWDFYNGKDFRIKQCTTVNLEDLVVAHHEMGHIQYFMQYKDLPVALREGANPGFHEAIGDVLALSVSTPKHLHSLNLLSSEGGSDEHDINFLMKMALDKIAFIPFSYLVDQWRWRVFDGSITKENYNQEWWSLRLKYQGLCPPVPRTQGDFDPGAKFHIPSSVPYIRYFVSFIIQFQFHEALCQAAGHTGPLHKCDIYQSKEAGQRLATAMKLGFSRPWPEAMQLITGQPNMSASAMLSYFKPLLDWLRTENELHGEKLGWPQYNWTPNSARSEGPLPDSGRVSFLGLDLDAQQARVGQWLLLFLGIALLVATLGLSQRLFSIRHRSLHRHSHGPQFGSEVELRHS
Sequence of Neprilysin (P08473 whole entry): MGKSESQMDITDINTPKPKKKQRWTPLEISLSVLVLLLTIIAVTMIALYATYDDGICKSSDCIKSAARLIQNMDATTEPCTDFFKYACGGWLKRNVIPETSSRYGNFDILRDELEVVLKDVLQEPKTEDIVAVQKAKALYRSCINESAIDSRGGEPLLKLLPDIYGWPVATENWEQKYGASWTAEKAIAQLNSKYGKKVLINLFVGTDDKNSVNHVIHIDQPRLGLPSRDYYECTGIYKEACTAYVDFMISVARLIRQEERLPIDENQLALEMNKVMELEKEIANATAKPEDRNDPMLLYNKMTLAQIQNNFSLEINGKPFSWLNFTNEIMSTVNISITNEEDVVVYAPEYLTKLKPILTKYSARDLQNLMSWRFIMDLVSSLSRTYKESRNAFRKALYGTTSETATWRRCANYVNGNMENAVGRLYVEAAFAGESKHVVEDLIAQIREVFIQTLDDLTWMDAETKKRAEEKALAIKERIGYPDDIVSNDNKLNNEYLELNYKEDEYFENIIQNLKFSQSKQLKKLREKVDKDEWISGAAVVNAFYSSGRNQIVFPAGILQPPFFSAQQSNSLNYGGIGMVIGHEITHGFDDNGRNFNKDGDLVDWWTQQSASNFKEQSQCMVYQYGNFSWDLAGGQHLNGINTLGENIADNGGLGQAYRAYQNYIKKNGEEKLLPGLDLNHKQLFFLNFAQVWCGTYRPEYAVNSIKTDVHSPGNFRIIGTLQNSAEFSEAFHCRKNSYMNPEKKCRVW

For orientation: Ki means the dissociation constant of the complex between target and ligand, obtained from inhibition or displacement. High values mean weaker binding, low ones tighter binding. One may read the IC50 as the concentration needed to halve the response being measured. The compound `O=C(N[C@H]1CCS[C@H]2CCC[C@@H](C(=O)O)N2C1=O)[C@@H](S)Cc1ccccc1` [OMAPATRILAT] showed an inhibition constant (Ki) in data set [1] of more than 10000 nM. Moreover, the “fold change (FC)” value in the data set with Rattus norvegicus [2] turned out to be 5.3. The values for the IC50 (against Neprilysin; in [3]) were 0.2 nM and 0.1 nM, respectively. In addition, the Activity entry in the data set with Rattus norvegicus [4] is “Dose-dependent effect”; in the data set on Rattus norvegicus [6] it was “Non-Toxic”. Moreover, the values for the ED10 in the data set with Rattus norvegicus [4] and with Rattus norvegicus [5] were 15 mg/kg and 66 mg/kg, respectively.
As usually defined, the inhibition in vivo is the drop in the measured response relative to a control, in per cent. As for `CCOc1nc(CC)c(CNC(=O)[C@@H](S)CC(C)C)n1Cc1ccc(-c2ccccc2C(=O)O)cc1F`, the Ki is 1.26 nM in data set [1] and 2510 nM in [8]. The inhibition in vivo at 3 mg/kg in the data set with Rattus norvegicus [7] is 76%. In addition, the “fold change (FC)” value in the data set with Rattus norvegicus [2] was 3.5. Besides, the IC50 in [3] is more than 10000 nM; in [9], 79.4 nM; in data set [13], more than 10000 nM. Besides, the Activity result with Rattus norvegicus [4] and in the data set with Rattus norvegicus [5] was “Dose-dependent effect” each time. Further, the ED10 in the data set with Rattus norvegicus [4] worked out at 13 mg/kg; in the data set on Rattus norvegicus [5], 44 mg/kg. The Ratio Ki in the data set listed under Homo sapiens [10] worked out at 2000. Moreover, the Ratio IC50 in the data set filed under Homo sapiens [11] came out at 120. The compound further registered a % IP accumulation in data set [12] of less than 5%.
Regarding `CCCCC(=O)N(Cc1ccc(-c2ccccc2-c2nnn[nH]2)cc1)[C@H](C(=O)O)C(C)C`, in the data set on Rattus norvegicus [4], the Activity result is “Dose-dependent effect” and the ED10 is 17 mg/kg. In the data set with Rattus norvegicus [14], the ED10 stood at 15 mg/kg.
